Screening data as filed in PubChem BioAssay.
A selection: hits, their analogues and other compounds. The true share with any hit is near 12%.
RAM inhibit – inhibitors of the yeast RAM network | S. cerevisiae dse1pr::URA3 reporter, 5-FOA growth OD615, 2 d; analog-sensitive cbk1-as2 kinase mutant strain | inhibition, % at 50 µM | hit rate 1.8% among 190,000 | AID 868;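 active means inhibition above a set limit, 3 SD over mean compound inhibition, cut at about 8.4% in these data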;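 further: 0% = DMSO-only wells with no growth and 100% = 10 µM 1-NA-PP1 full growth; inhibition rescues growth on 5-FOA so higher OD means more RAM inhibition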
ABCG2 inh – blocks JC-1 efflux by human ABCG2 transporter | Q9UNQ0 | IgMXP3 cells, flow cytometry | inhibition, % at 6.6 µM | hit rate 0.1% among 190,000 | AID 1325;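 active means inhibition above 80%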;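 further: 0% = DMSO and 100% = nicardipine control wells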
Target sequence (Q9UNQ0 whole entry, looked up): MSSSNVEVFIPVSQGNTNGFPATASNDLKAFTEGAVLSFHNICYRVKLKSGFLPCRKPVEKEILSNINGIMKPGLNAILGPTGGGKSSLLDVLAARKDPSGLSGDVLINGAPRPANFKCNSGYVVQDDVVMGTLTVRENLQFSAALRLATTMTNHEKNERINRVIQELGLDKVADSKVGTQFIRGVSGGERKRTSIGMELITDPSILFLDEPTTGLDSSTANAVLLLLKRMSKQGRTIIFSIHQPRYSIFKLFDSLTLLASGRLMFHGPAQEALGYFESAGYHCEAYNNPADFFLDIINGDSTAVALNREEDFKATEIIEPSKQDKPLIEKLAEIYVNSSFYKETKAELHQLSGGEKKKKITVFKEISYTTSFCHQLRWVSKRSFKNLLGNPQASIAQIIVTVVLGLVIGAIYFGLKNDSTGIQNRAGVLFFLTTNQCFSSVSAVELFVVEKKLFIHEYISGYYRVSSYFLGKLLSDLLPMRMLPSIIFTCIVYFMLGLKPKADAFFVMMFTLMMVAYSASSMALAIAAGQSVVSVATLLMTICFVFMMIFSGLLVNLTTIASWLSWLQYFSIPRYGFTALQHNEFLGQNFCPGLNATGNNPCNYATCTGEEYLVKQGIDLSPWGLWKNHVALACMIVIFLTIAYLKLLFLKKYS
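Test system: IgMXP3 (ABCG2) plus far-red-tagged CCRF-Adr (ABCB1) cells / Amount: 3 million cells/mL in well / Reagent: JC-1 transporter substrate / Timing: 10 min compound exposure, 25 °C / Signal: flow cytometry, 530 nm JC-1 signal / Read-out: percent efflux inhibition, scaled nicardipine 100% to DMSO 0% / Benchmarks: nicardipine as high control, DMSO as low control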
L major viab – Leishmania major promastigote growth inhibition. Leishmania major promastigotes, resazurin fluorescence viability. inhibition, % at 10 µM. hit rate 9% among 200,000; in the data active means inhibition above about 50%;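 further: promastigotes grown with compound for 44 hours at 28 °C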
ABCB1 inh – blocks JC-1 efflux by human ABCB1 transporter | P08183 | CCRF-Adr cells, flow cytometry | inhibition, % at 6.6 µM | hit rate 0.067% among 190,000; in the data active means inhibition above about 40%;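 further: 0% = vehicle and 100% = reference inhibitor; higher value means more JC-1 retained so stronger ABCB1 efflux block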
WT yeast gro inh – growth inhibition of WT yeast, mitochondrial fusion screen; mitochondrial fusion phenotypic screen, WT strain; inhibition, % at 10 µM; hit rate 2.1% among 190,000; AID 1362; in the data active means inhibition above about 58%; tested in S. cerevisiae
Starred values were filed as active, the others as inactive; . = no result given.

SMILES	RAM inhibit	ABCG2 inh	L major viab	ABCB1 inh	WT yeast gro inh
CCN(CC)Cc1cc(NC2=NS(=O)(=O)c3ccccc32)ccc1OC(=O)c1ccccc1	0	2	98*	0	-10
CC(=O)NNC(=S)NC(=O)c1cccc([N+](=O)[O-])c1	1	-9	68*	0	11
c1ccc(Cc2noc(CN3CCCN(C4Cc5ccccc5C4)CC3)n2)cc1	1	0	92*	0	-6
O=C(/C=C/c1cccs1)N1CCN(c2ccccc2)CC1	2	8	-1	0	6
OC(COc1ccc(CNCCc2ccc(C(F)(F)F)cc2)cc1)CN1CCCCC1 (stereo not drawn)	1	0	100*	0	19
COc1ccc2[nH]c(=O)c(CN(C(=O)c3ccco3)C3CCCCC3)cc2c1	5	1	94*	0	.
O=C(CSc1nnc(COc2ccccc2)o1)N1CCOCC1	1	0	-6	0	17
Cc1c(NC(=O)COC(=O)c2ccc(F)c(S(=O)(=O)N3CCOCC3)c2)c(=O)n(-c2ccccc2)n1C	1	0	-5	0	-13
CCN1CCCC1CNCC(O)COc1ccc(C(C)(C)C)cc1C (stereo not drawn)	1	2	86*	0	9
C/C(=N\NC(=O)c1ccccn1)c1ccc(C(=O)O)s1	2	1	-6	0	1
Cc1c(N=C2C=C(Br)C(=O)C(Br)=C2)c(=O)n(-c2ccccc2)n1C	6	3	-2	1	0
Cc1ccc2c(c1)nnn2C1CCN(CC(=O)NCc2ccccc2F)CC1	1	2	20	1	8
NC(=O)c1c(NC(NC(=O)c2ccco2)C(=O)c2ccc(Cl)cc2)sc2c1CCCC2 (stereo not drawn)	1	2	7	0	21
Cc1ccc(CN2CCC(c3cc(-c4cccs4)n[nH]3)CC2)cc1	-1	4	94*	0	38
N#Cc1nc(Cc2cccc3ccccc23)oc1NCCN1CCCCC1	1	7	65*	1	-19
CC(C)SC1=NC(C)(C)C=C(/C=C/c2ccc(Cl)cc2Cl)N1	-1	5	95*	0	77*
O=[N+]([O-])c1ccc(Nc2ccccc2F)nc1	-1	4	-5	0	0
O=C1Nc2ccc(Br)cc2C1=Nc1ccc(-c2nnc3n2CCCCC3)cc1	0	6	74*	0	-3
COc1ccc(C2=Nc3ccccc3OC2)cc1	0	1	98*	0	55
O=[N+]([O-])c1ccc(N2CCN(c3nc(-c4ccc(Cl)cc4)cs3)CC2)cc1	3	0	98*	0	-8
O=C(NNc1ncccc1Cl)c1c(Cl)cccc1Cl	1	2	-3	0	3
CC(=S)c1c(C)cc2cc(C)ccn12	4	-3	-10	-1	1
CCOC(=O)Cc1csc(NC(=S)NC(=O)C(C)(C)C)n1	0	1	-4	0	5
Fc1ccc(-c2n[nH]c(=S)n2/N=C/c2c[nH]c3ccccc23)cc1	3	-7	25	-1	0
CC(=O)c1c(C)oc2ccc(N(C(C)=O)S(=O)(=O)c3ccc(Cl)c([N+](=O)[O-])c3)cc12	2	6	0	2	15
SMILES	RAM inhibit	ABCG2 inh	L major viab	ABCB1 inh	WT yeast gro inh
Cc1ccc(-c2nnnn2C2C/C(=N\NC(N)=S)C3OCC2O3)cc1 (stereo not drawn)	1	0	-2	0	11
O=[N+]([O-])c1cccc(NC2=NCCC2)c1	2	1	-2	1	3
CSc1ccc(S(=O)(=O)Nc2ccc(OCC(=O)N3CCOCC3)cc2)cc1	1	2	-2	1	-11
CCn1c(N)c(C(=O)NCc2cccnc2)sc1=S	1	1	-1	0	-1
NN/C(=C\[N+](=O)[O-])Nc1ccc(Cl)cc1	0	1	11	0	56
CCc1ccc(NC(=O)C(C)Oc2nnc(-c3cccs3)c(-c3cccs3)n2)cc1 (stereo not drawn)	6	-1	84*	0	8
CCCCOc1ccc(Cc2c(Cl)nc(SC)nc2N2CCOCC2)cc1	8	2	4	1	48
O=C1NCCN(Cc2ccoc2)C1CC(=O)N(CCO)Cc1ccccc1 (stereo not drawn)	-1	2	-2	0	-2
Cc1nc2cc(Nc3nnc(-c4ccccc4)c4ccccc34)ccc2n1C	1	1	88*	0	9
COc1ccccc1N1CCN(C(=O)c2ccc3nc[nH]c3c2)CC1	0	5	-3	1	-1
NC(=S)N=Nc1c(O)[nH]c2c(Br)cc(Br)cc12	3	-4	7	-1	26
Cc1cccc(NC(=S)N(Cc2ccco2)C(C)c2cccs2)c1 (stereo not drawn)	2	10	22	1	72*
O=C(CC(c1ccccc1)c1ccco1)Nc1nccs1 (stereo not drawn)	6	6	-4	0	2
Cc1ccc(Oc2ccc(Cl)cc2NC(=O)c2ccc(F)cc2F)cc1	8.9*	10	58*	1	13
CCOC(=O)c1cc(-c2ccc(C)cc2)n(CCC(=O)N2CCN(c3ccccn3)CC2)c1C	1	21	90*	10	30
COc1ccccc1-c1c(C)[nH]n2c(=O)c(Cc3ccccc3)c(C)nc12	6	6	15	3	5
COc1ccccc1CCNC(=O)CCSc1nc(-c2ccco2)cc(C(F)(F)F)n1	6	3	1	1	4
On1nnc2cc(C(F)(F)F)ccc21	0	2	-14	0	21
Cc1nn(Cc2ccccc2)c(C)c1NC(=O)c1ccc([N+](=O)[O-])cc1[N+](=O)[O-]	3	17	63*	2	-13
CCOc1cc(/C=N/NC(=O)C(N)=O)cc(Br)c1O	1	0	2	0	-2
Cc1cc(C#N)c(C)n1-c1cc(S(=O)(=O)N2CCOCC2)ccc1N1CCCC1	4	2	47	2	-1
Cc1cccc(-c2ncc(CN3CCN(C4CCCC4)C(CCO)C3)cn2)c1 (stereo not drawn)	0	2	64*	1	0
O=C(Cc1csc(N2CCOCC2)n1)N/N=C/c1ccc(Cl)cc1Cl	-1	11	69*	0	26
CC(C)c1ccc(NC(=O)COc2nnc(-c3cccs3)c(-c3cccs3)n2)cc1	5	5	83*	2	7
COCc1cc(CN2CCN(C)CC2)c(O)c2ncccc12	-1	0	100*	0	4
Cc1c(Cl)cccc1NC(CC(=O)c1ccccc1)C(=O)O (stereo not drawn)	-1	-8	67*	0	8
